Consider ten compounds from ChEMBL document CHEMBL1142417, “Studies on quinones. Part 43: Synthesis and cytotoxic evaluation of polyoxyethylene-containing 1,4-naphthoquinones” (Bioorg Med Chem, 2008).

The term IC50 denotes the midpoint of a concentration-inhibition curve. A higher IC50 goes with a need for much substance.

One experiment concerns MRC5. The experiment in a line: Cytotoxicity against human MRC5 cells after 72 hrs by MTT assay. It counts as cell-based. The conditions noted are these: MRC5, 72 h. The procedure, abridged: (§1)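 Cells seeded at 50,000 cells/mL and treated one day later for 3 days with compound at 0 up to 100 µM, with DMSO at 1% final. Untreated cells served as controls. Growth was read by MTT reduction, in sextuplicate. IC50 is the concentration giving 50% growth reduction. Media: AGS in Ham F-12; MRC-5, SK-MES-1 and J82 in MEM; all with 10% FBS at 37 °C and 5% CO2.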
For orientation: Tetrazolium assays rely on reduction of a dye to a coloured formazan, in cell work by metabolically active cells.

The subject of another experiment is AGS. The experiment in a line: Antitumor against human AGS cells after 72 hrs by MTT assay. It counts as functional, cell-based. The procedure, abridged:
as §1

A further experiment has as its system SK-MES-1. The experiment in a line: Antitumor against human SK-MES1 cells after 72 hrs by MTT assay. The conditions noted are these: SK-MES-1, 72 h. The class given is functional, cell-based. An outline of the steps:
as §1

In another experiment the test system is J82. The experiment in a line: Antitumor against human J82 cells after 72 hrs by MTT assay. The class given is functional, cell-based. The conditions noted are these: J82, 72 h. The procedure, abridged: as §1
The test system of the next experiment is HL-60. The experiment in a line: Antitumor against human HL60 cells after 72 hrs by MTT assay. It counts as functional, cell-based. The conditions noted are these: HL-60, 72 h. An outline of the steps: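 HL-60 leukemia cells kept in RPMI with 1 mM pyruvate and 10% heat-inactivated FBS at 37 °C and 5% CO2. They were plated at 50,000 cells/mL and exposed from day 1 for 3 days to compound at 0 up to 100 µM, with DMSO at 1% final. Untreated cells served as controls. Readout was MTT reduction in sextuplicate. IC50 is 50% growth reduction.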

With `O=C1C(Cl)=C(OCCOCCOC2=C(Cl)C(=O)c3ccccc3C2=O)C(=O)c2ccccc21`, the IC50 in the experiment on MRC5 was 7.3 µM; in the experiment with AGS, 11 µM; in the experiment with SK-MES-1, 16.1 µM; with J82 it was 26.6 µM; in the experiment with HL-60, 1.9 µM.
Regarding `O=C1C(Cl)=C(OCCOCCOCCOCCOC2=C(Cl)C(=O)c3ccccc3C2=O)C(=O)c2ccccc21`, the IC50 in the experiment on MRC5 is 55.8 µM; in the experiment on AGS, 54.8 µM; in the experiment on SK-MES-1 it was 12.2 µM; in the experiment on J82, 33.9 µM; with HL-60 it was 89.5 µM.
For the compound `COCCOC1=C(Cl)C(=O)c2ccccc2C1=O`, the half-maximal inhibitory concentration (IC50) in the experiment on MRC5 worked out at 3.5 µM; in the experiment on AGS it was 9.9 µM; in the experiment on SK-MES-1 it was 16.7 µM; in the experiment with J82, 19.4 µM; with HL-60 it was 1.7 µM.
Regarding `O=C1C2=C(OCCOCCOCCO2)C(=O)c2ccccc21`, the IC50 worked out at 10.1 µM in the experiment on MRC5; 17.5 µM with AGS; 7.9 µM with SK-MES-1; 19.8 µM in the experiment with J82; 2.6 µM with HL-60.
Consider `O=C1C2=C(OCCOCCO2)C(=O)c2ccccc21`, for which the half-inhibitory concentration (IC50) is 95.2 µM in the experiment on MRC5; 63.2 µM in the experiment with AGS; 16.4 µM in the experiment with SK-MES-1; 39.6 µM with J82; 21.4 µM in the experiment on HL-60.
The matching figures for `O=C1C2=C(OCCO2)C(=O)c2ccccc21`: 22.9 µM, 19.5 µM, 8.3 µM, 22.3 µM and 20.1 µM.
With `O=C1C(Cl)=C(OCCOCCOCCOC2=C(Cl)C(=O)c3ccccc3C2=O)C(=O)c2ccccc21`, the half-maximal inhibitory concentration (IC50) turned out to be 4 µM in the experiment on MRC5; 5.2 µM in the experiment on AGS; 7.1 µM with SK-MES-1; 8.6 µM in the experiment on J82; 1.3 µM in the experiment with HL-60.
Take `COC1=C(Cl)C(=O)c2ccccc2C1=O`: the concentration for half-maximal inhibition (IC50) in the experiment on MRC5 was found to be 3.5 µM; in the experiment on AGS it was 9.1 µM; with SK-MES-1 it was 11.5 µM; in the experiment with J82 it was 10.1 µM; with HL-60 it was 1.8 µM.
Take `COC1=C(OC)C(=O)c2ccccc2C1=O`: the IC50 in the experiment on MRC5 amounted to 7.2 µM; in the experiment with AGS, 9.1 µM; in the experiment on SK-MES-1, 5.3 µM; with J82 it was 16.1 µM; in the experiment on HL-60, 8.9 µM.
In the case of `COc1cc([C@@H]2c3cc4c(cc3[C@@H](O[C@@H]3O[C@@H]5CO[C@@H](C)O[C@H]5[C@H](O)[C@H]3O)[C@H]3COC(=O)[C@H]23)OCO4)cc(OC)c1O` [ETOPOSIDE], the half-maximal inhibitory concentration (IC50) in the experiment with MRC5 was 3.9 µM; in the experiment with AGS, 0.36 µM; in the experiment with SK-MES-1, 2.5 µM; in the experiment with J82, 2.8 µM; in the experiment with HL-60, 0.8 µM.
